Measurements pooled from the literature.
Lines come from different studies, so protocols differ.
Target: Mitogen-activated protein kinase kinase kinase kinase 2 (MAP4K2, Homo sapiens, UniProt Q12851)
Sequence (Q12851 1-820, as in one of the studies): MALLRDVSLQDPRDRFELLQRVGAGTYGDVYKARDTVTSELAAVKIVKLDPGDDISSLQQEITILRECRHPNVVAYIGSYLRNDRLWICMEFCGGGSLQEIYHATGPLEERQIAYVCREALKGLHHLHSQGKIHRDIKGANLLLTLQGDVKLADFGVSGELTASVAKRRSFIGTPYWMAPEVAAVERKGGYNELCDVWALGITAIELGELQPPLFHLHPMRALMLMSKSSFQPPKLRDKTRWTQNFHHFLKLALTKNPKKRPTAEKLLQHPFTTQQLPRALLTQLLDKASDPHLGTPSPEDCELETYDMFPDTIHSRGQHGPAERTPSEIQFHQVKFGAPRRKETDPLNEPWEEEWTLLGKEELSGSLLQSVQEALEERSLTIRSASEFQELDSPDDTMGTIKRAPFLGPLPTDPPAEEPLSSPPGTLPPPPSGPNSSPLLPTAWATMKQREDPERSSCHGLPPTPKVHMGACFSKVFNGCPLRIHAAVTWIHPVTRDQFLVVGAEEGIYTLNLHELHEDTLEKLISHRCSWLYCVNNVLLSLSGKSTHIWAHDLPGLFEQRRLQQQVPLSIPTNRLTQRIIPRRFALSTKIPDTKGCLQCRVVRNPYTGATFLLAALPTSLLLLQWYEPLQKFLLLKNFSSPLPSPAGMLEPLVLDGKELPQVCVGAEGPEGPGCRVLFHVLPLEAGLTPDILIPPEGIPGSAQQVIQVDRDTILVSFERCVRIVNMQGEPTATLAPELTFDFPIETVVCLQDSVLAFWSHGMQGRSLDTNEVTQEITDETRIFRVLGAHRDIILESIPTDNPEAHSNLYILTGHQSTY

SMILES | test | conditions | remaining binding
C[C@@H]1CCN(c2nccc(-c3cnn4ncccc34)n2)C1 | binding | 1 µM | 70%
O=C(NCc1ncc(C(F)(F)F)cc1Cl)c1ccc2c(c1)C1(CCS(=O)(=O)CC1)[C@@H](C1CC1)N2S(=O)(=O)c1ccc(F)cc1 | cell-free assay, competition with immobilised ligand | 1 µM | 91%
O=C(NCC1CCOCC1)c1n[nH]cc1NC(=O)c1c(F)cccc1F | binding, competition with immobilised ligand | 1 µM | 100%
c1cncc(-c2cccc(Nc3nccc(NC4CCCCC4)n3)c2)c1 | binding, competition with immobilised ligand | 10 µM | 67%
COc1ccnn2ncc(-c3ccnc(N(C)C)n3)c12 | binding | 1 µM | 73%
O=C(c1ccc(Nc2ncc(Cl)c(-c3ccc(Cl)s3)n2)cc1)N1CCC(N2CCCC2)CC1 | binding, competition with immobilised ligand | 1 µM | 15%
CNC(=O)Nc1ccc2c(c1)CC[C@@]21OC(=O)N(CC(=O)N(Cc2ccc(F)cc2)[C@@H](C)C(F)(F)F)C1=O | cell-free assay, competition with immobilised ligand | 1 µM | 76%
COc1ncc2cc3ccccc3nc2c1C#N | cell-free assay, competition with immobilised ligand | 5 µM | 84%
CN(C)c1ncnc(-c2ccc3nc(Nc4cc(CN5CCN(C(=O)CC(F)(F)F)CC5)ccn4)[nH]c3c2)c1Cl | cell-free assay, competition with immobilised ligand | 1 µM | 69%
CN(C)c1nccc(-c2cnn3ncccc23)n1 | binding | 1 µM | 100%
CNC(=O)[C@@H]1CC[C@@H](n2c(-c3ccc4cnccc4c3)nc3ccc(C(=O)NCc4cccc(C(N)=O)c4)cc32)C1 | binding, competition with immobilised ligand | 1 µM | 100%
O=C(O)c1cc(-c2ccc(C3CCNCC3)cc2)c2ccc(-c3ccc(C(F)(F)F)cc3)cc2c1 | cell-free assay, competition with immobilised ligand | 1 µM | 100%
O=C(NCCCN1CCOCC1)c1ccc(Nc2nccc(-c3cc4ccccc4s3)n2)cc1 | binding, competition with immobilised ligand | 1 µM | 73%
C[C@H](c1cccc(C#N)c1)n1cc(Cl)cc(C(N)=O)c1=N | cell-free assay, competition with immobilised ligand | 1 µM | 99%
Cc1cnc(Nc2ccc(C(=O)N3CCC(N4CCCC4)CC3)cc2)nc1-c1cc2ccccc2s1 | binding, competition with immobilised ligand | 1 µM | 41%
F[C@@H]1CCN(c2nccc(-c3cnn4ncccc34)n2)C1 | binding | 1 µM | 100%
CCN1CCN(Cc2ccc(C(=O)Nc3ccc(C)c(Oc4ccc5c(c4)CC(=O)N5)c3)cc2C(F)(F)F)CC1 | binding, competition with immobilised ligand | 1 µM | 100%
CC1CCCN1c1nccc(-c2cnn3ncccc23)n1 (stereo not shown) | binding | 1 µM | 100%
CN(C(=O)c1ccccc1)c1cc(N(C)c2ccc3c(c2)CCc2ccc(C(=O)NCCN4CCOCC4)cc2C3=O)ccc1F | cell-free assay, competition with immobilised ligand | 1 µM | 97%
COc1cnc(Nc2cccc(S(N)(=O)=O)c2)nc1N1CCN(c2ccccc2)C(=O)C1 | binding, competition with immobilised ligand | 1 µM | 95%
CC(=O)C1=C(C)N(c2cccc(C(F)(F)F)c2)C(=O)N[C@@H]1c1ccc(C#N)nc1 | cell-free assay, competition with immobilised ligand | 1 µM | 100%
CN(C)c1ncc(F)c(-c2cnn3ncccc23)n1 | binding | 1 µM | 82%
